Measured values reported in ChEMBL document CHEMBL1135884 (J Med Chem, 2002).

Tests used:
Serine protease 1 = biological target: T1, Serine protease 1 (Bos taurus, UniProt P00760); experiment: Inhibitory concentration against bovine trypsin
T1 sequence (P00760 whole entry): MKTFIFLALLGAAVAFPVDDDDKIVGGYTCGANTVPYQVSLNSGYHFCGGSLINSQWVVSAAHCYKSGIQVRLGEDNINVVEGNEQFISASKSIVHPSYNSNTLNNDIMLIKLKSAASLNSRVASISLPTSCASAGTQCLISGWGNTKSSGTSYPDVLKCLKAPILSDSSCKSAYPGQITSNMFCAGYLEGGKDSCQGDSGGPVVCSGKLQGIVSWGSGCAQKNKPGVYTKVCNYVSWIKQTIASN

Prothrombin = Prothrombin (Homo sapiens, UniProt P00734); experiment: Inhibitory concentration against thrombin.
Coagulation factor X [1] = biological target: T2, Coagulation factor X (Homo sapiens, UniProt P00742); experiment: Inhibitory concentration against human Coagulation factor Xa(fXa)
T2 sequence (P00742 41-179 limits assumed): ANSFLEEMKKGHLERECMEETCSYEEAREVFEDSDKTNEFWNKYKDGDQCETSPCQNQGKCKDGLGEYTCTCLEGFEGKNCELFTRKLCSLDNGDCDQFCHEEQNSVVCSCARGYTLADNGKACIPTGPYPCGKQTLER
T2 sequence (P00742 235-488 limits assumed): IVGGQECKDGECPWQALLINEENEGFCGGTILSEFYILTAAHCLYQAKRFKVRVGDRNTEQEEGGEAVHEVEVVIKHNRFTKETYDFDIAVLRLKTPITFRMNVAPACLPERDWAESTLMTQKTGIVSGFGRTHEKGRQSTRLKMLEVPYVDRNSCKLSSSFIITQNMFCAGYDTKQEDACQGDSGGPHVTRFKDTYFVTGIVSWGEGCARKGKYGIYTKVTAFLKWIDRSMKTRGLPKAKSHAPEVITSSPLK
Summary of the method: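 4-Nitroaniline release was read by absorbance at 405 nm. Inhibitors were prepared as 40 mM DMSO stocks and tested at 500, 50 and 5 µM. Km and Ki were obtained by nonlinear regression, with known factor Xa inhibitors as reference.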

Coagulation factor X [2] = biological target: T2, Coagulation factor X; experiment: Inhibitory concentration against human Coagulation factor Xa (fXa)

SMILES: N=C(N)c1cccc(C(=O)N[C@@H](C(=O)N2CCN(c3ccc(Cl)cc3)CC2)c2ccccc2)c1
- Ki (Serine protease 1): 1.7 µM
- Ki (Prothrombin): 1.6 µM
- Ki (Coagulation factor X [1]): 0.016 µM

SMILES: CCOC(=O)[C@@H](Cc1ccc2ccccc2c1)NC(=O)c1cccc(C(=N)N)c1
- Ki (Serine protease 1): 12.5 µM
- Ki (Coagulation factor X [2]): 2 µM

SMILES: CC(=N)N1CCC(Oc2ccc(N(Cc3ccc4ccc(C(=N)N)cc4c3)S(=O)(=O)CC(=O)O)cc2)CC1 [YM-60828]
- Ki (Serine protease 1): 0.159 µM

SMILES: N=C(N)c1cccc(C(=O)N[C@@H](C(=O)NCC2CCC(CN)CC2)c2ccccc2)c1 (some centres not stated)
- Ki (Serine protease 1): 7.4 µM

SMILES: N=C(N)c1cccc(C(=O)N[C@@H](C(=O)OCCC2CCN(C(=N)N)CC2)c2ccccc2)c1
- Ki (Serine protease 1): 1.6 µM
- Ki (Coagulation factor X [2]): 0.026 µM

SMILES: N=C(N)c1cccc(C(=O)NCC(=O)NCC2CCC(CN)CC2)c1 (configuration not stated)
- Ki (Serine protease 1): 14 µM

SMILES: N=C(N)c1ccccc1 [BENZAMIDINE]
- Ki (Coagulation factor X [2]): 0.2 µM

SMILES: N=C(N)c1cccc(C(=O)N[C@@H](C(=O)N2CCC(C(=O)c3ccccc3)CC2)c2ccccc2)c1
- Ki (Serine protease 1): 0.98 µM
